Results collected from several papers.
Each line is one published result; the experiments were not run side by side.
Effect on: cell growth or viability

O=C(Nc1ccccc1CO)c1c[nH]c2ccc(Cl)cc12 — IC50 (T24; MTT): 18 µM
CC(C)C[C@H](NC(=O)[C@H](Cc1ccccc1)NC(=O)c1cnccn1)B(O)O — IC50 (MM.1R; ATP luminescence; 48 h): 0.0089 µM
Cc1cc(C)cc(COc2cc3c(cc2OCc2cc(C)cc(C)c2)[C@H]2C[C@](O)(Cc4cn(Cc5ccncc5)nn4)C[C@H](C)N2CC3)c1 — IC50 (GES1; MTT; 48 h): 2.55 µM
C[C@H](NC(=O)c1cccc2ccccc12)C(=O)Nc1ccccc1Oc1ccccc1 — IC50 (SH-SY5Y): 4 µM
C=CC(=O)Nc1ccc(CCn2cc(C[C@@]3(O)C[C@@H]4c5cc(OCc6cc(C)cc(C)c6)c(OCc6cc(C)cc(C)c6)cc5CCN4[C@@H](C)C3)nn2)cc1 — IC50 (GES1; MTT; 48 h): 0.73 µM
CN(C)CCCOc1cc(NC(=O)c2cc(Cl)cc(C(=O)Nc3cc(OCCCN(C)C)c4ccccc4n3)n2)nc2ccccc12 — IC50 (HT-1080; ATP luminescence; 72 h): 1.8 µM
CCCON(Cc1ccc(C(=O)NO)cc1)C(=O)Nc1ccc(N(C)C)cc1 — IC50 (SUP-B15; ATP luminescence; 72 h): 6.62 µM
CC(C)/N=C1\c2cc(C(N)=O)nc3c(N)c(Cl)c(N)c(c23)N1C — IC50 (HCC4017): 0.48 µM
Oc1ccccc1CN=CCNc1ccnc2cc(Cl)ccc12 — IC50 (CHO; MTT): > 300 µM
C=C(C)C(=O)Nc1ccc(-c2c(-c3ccc(Oc4nccc(C)n4)c(F)c3)c3c(N)ncnc3n2C)cc1 — IC50 (SNU-16; ATP luminescence; 96 h): 0.00325 µM
CC(C)C[C@H](NC(=O)[C@H](Cc1ccccc1)NC(=O)c1cnccn1)B(O)O — IC50 (SK-N-MC; ATP luminescence): 0.0078 µM
COc1cc(OC)c(/C=C/S(=O)(=O)Nc2ccc(OC)c(N)c2)c(OC)c1 — IC50 (NCI-H187; trypan blue; 96 h): 0.004 µM
O=C(O)c1ccc(NC(=O)c2cc3cc(Cl)ccc3[nH]2)cc1 — IC50 (T24; MTT): 15 µM
CN1C(=O)c2cc(C(N)=O)nc3c(N)c(Cl)c(N)c1c23 — IC50 (HCC4017): 15.9 µM
CCN1C(=O)N(c2c(F)c(OC)cc(OC)c2F)Cc2cnc3[nH]c(CN4CCOCC4)cc3c21 — IC50 (SNU-16; ATP luminescence; 96 h): 0.00338 µM
COc1cc(C(=O)Nc2cc(OCCN3CCCC3)c3ccccc3n2)nc(C(=O)Nc2cc(OCCN3CCCC3)c3ccccc3n2)c1 — IC50 (HT-1080; ATP luminescence; 72 h): 1.5 µM
COc1c(C)c(OC)c2c(c1C)OC(c1ccccc1)CC2=O (centres unmarked) — IC50 (SH-SY5Y; SRB; 72 h): > 50 µM
COc1cc(Nc2nccc(-c3cnn4nc(OC)ccc34)n2)cc(C(F)(F)F)c1 — IC50 (SK-N-MC; ATP luminescence): 0.13 µM
CC(=O)O[C@@]12CO[C@@H]1C[C@H](O)[C@@]1(C)C(=O)[C@H](O)C3=C(C)[C@@H](OC(=O)[C@H](O)[C@@H](NC(=O)OC(C)(C)C)c4ccccc4)C[C@@](O)([C@@H](OC(=O)c4ccccc4)[C@H]21)C3(C)C — IC50 (HCC1937; ATP luminescence; 72 h): > 2.5 µM
CCCCN(Cc1ccc(C(=O)NO)cc1)C(=O)Nc1ccccc1 — IC50 (SUP-B15; ATP luminescence; 72 h): 8.66 µM
O=C(Nc1cc(OCCN2CCCC2)c2ccccc2n1)c1cc(OCCN2CCCC2)cc(C(=O)Nc2cc(OCCN3CCCC3)c3ccccc3n2)n1 — IC50 (HT-1080; ATP luminescence; 72 h): 2.2 µM
Clc1ccc2c(NCCN(Cc3ccccn3)Cc3ccccn3)ccnc2c1 — IC50 (CHO; MTT): > 240 µM
COc1cc(C(=O)Nc2cc(OC)c3ccccc3n2)nc(C(=O)Nc2cc(OC)c3ccccc3n2)c1 — IC50 (HT-1080; ATP luminescence; 72 h): > 40 µM
Cc1ccc2nc(Cl)c(C=C3C(=O)Nc4ccccc43)cc2c1 — IC50 (CHO; MTT; 72 h): 80 µM
NCCCOc1cc(NC(=O)c2cc(Cl)cc(C(=O)Nc3cc(OCCCN)c4ccccc4n3)n2)nc2ccccc12 — IC50 (HT-1080; ATP luminescence; 72 h): 0.6 µM
O=C1Nc2ccccc2C1=Cc1cc2ccccc2nc1Cl — IC50 (CHO; MTT; 72 h): > 100 µM
NCCCOc1cc(NC(=O)c2cccc(C(=O)Nc3cc(OCCCN)c4ccccc4n3)n2)nc2ccccc12 — IC50 (HT-1080; ATP luminescence; 72 h): 1.1 µM
CCN1CCN(c2ccc(Nc3cc(N(C)C(=O)Nc4c(Cl)c(OC)cc(OC)c4Cl)ncn3)cc2)CC1 — IC50 (NCI-H716; ATP luminescence; 96 h): 0.00576 µM
C#CCOc1cc(C(=O)Nc2cc(OCCN)c3ccccc3n2)nc(C(=O)Nc2cc(OCCN)c3ccccc3n2)c1 — IC50 (HT-1080; ATP luminescence; 72 h): 4.7 µM
O=[N+]([O-])c1ccc(NC(=S)NN=Cc2ccccn2)cc1 — IC50 (BHK; SRB; 48 h): 54.8 µM
NCCCOc1cc(NC(=O)c2cc(OCCN)cc(C(=O)Nc3cc(OCCCN)c4ccccc4n3)n2)nc2ccccc12 — IC50 (HT-1080; ATP luminescence; 72 h): 6.8 µM
Clc1ccc2c(NCCNCc3ccccn3)ccnc2c1 — IC50 (CHO; MTT): 144 µM
